Laboratory results as given in publication PMC9233244 (Diabetes, 2022).

What was measured:
Assay type in all cases: in vivo, mouse
obese high-fat-fed mice = experiment: body weight and food intake in obese high-fat-fed mice
WT and Gipr−/− mice = experiment: intraperitoneal glucose tolerance test in WT and Gipr−/− mice
[1] = tested on: brain neuronal activity (cFos); experiment: whole-brain cFos analysis; conditions: 120 min
Outline: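 Chow-fed male C57BL/6J mice were acclimated with daily s.c. PBS for 4 days. On day 5 they received s.c. GIPR agonist (10 nmol/kg), PYY analog (100 nmol/kg), GDF15 (2 nmol/kg) or combinations. Mice were formalin-perfused 120 min post-dose, and brains were iDISCO+-cleared, cFos-immunostained (rabbit, 1:200), light-sheet imaged and registered. Counts came from voxel-based statistics within PBN_D/PBN_V hotspots defined by averaged PYY- and GDF15-group signal. Vehicle n = 8.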

[2] = agent alone, dosed once daily, 72-h dosing period, n = 6 per group

## LAGIPRA
Obese high-fat-fed mice; LAGIPRA 10 nmol/kg plus LAPYY analog, once daily
  weight loss in combination with the LAPYY analog: only delivered greater weight loss in combination with a low dose of the LAPYY analog
Obese high-fat-fed mice; [2]
  body weight: reduced
  food intake: reduced
WT and Gipr−/− mice
  blood glucose in intraperitoneal glucose tolerance test: lowering blood glucose

B1: GDF15: recombinant human GDF15, cytokine used as aversive agent (protein, UniProt Q99988 195-308, looked up)
Growth/differentiation factor …: ARARNGDHCPLGPGRCCRLHTVRASLEDLGWADWVLSPREVQVTMCIGACPSQFRAANMHAQIKTSLHRLKPDTVPAPCCVPASYNPMVLIQKTDTGVSLQTYDDLLAKDCHCI
[1]
  number of cFos+ cells in the BST: increased numbers
  number of cFos+ cells in the NTS and DMX: increased number
[1]; GDF15 2 nmol/kg s.c., vs vehicle, n = 8
  brain regions with decreased cFos expression: decreased cFos expression in nine regions
[1]; GIPRA 10, PYY 100, GDF15 2 nmol/kg s.c., vs vehicle, n = 8
  brain regions with increased cFos expression: increased cFos expression in seven brain areas
